Results from ChEMBL document CHEMBL1156288, “Synthesis and evaluation of tricyclic derivatives containing a non-aromatic amide as inhibitors of poly(ADP-ribose)polymerase-1 (PARP-1)” (Bioorg Med Chem Lett, 2010).

What was measured:
[1] = biological target: T1, Poly [ADP-ribose] polymerase 1 (Homo sapiens, UniProt P09874); assay: Inhibition of PARP1
[2] = Solubility in water; format: physicochemical; conditions: buffer
[3] = biological target: T1, Poly [ADP-ribose] polymerase 1; conditions: CHO-K1
[4] = Half life in human liver microsomes by LC/MS/MS analysis; format: ADME, Microsome
In short: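 Human liver microsomes incubated at 37 °C. Parent compound quantified by LC/MS/MS at 0, 15, 45 and 80 min, giving t1/2 in min. Mean of triplicate experiments; buspirone run alongside.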

[5] = AUC (0 to infinity) in rat at 10 mg/kg, iv by LC/MS/MS analysis; format: ADME, organism-based; design: time infinity, dose 10 mg/kg, route intravenous; conditions: plasma
In short: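 Rats (n = 3) received a single 10 mg/kg intravenous dose. Drug levels were measured by LC/MS/MS, and AUC from zero to infinity was derived alongside clearance and half-life as part of the pharmacokinetic profile.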

[6] = Clearance in rat at 10 mg/kg, iv by LC/MS/MS analysis; format: ADME, organism-based; design: dose 10 mg/kg, route intravenous; conditions: in vivo
In short: (§1)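 Rats (n = 3) given 10 mg/kg by intravenous administration; plasma levels measured by LC/MS/MS; AUC0-inf, CL and t1/2 reported.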

[7] = Half life in rat at 10 mg/kg, iv by LC/MS/MS analysis; format: ADME, organism-based; design: dose 10 mg/kg, route intravenous; conditions: in vivo; in short: as §1
[8] = Drug level in rat brain at 10 mg/kg, iv after 0.17 hrs by LC/MS/MS analysis; format: ADME, organism-based; design: dose 10 mg/kg, route intravenous; conditions: read-out: Drug uptake
In short: (§2)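 Single intravenous dose of 10 mg/kg in rats, n = 3. Brain (ng/g) and plasma (ng/ml) concentrations measured by LC/MS/MS at 0.17, 0.75 and 4.00 h. Ratio is brain over plasma concentration.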

[9] = Drug level in rat brain at 10 mg/kg, iv after 0.75 hrs by LC/MS/MS analysis; format: ADME, organism-based; design: dose 10 mg/kg, route intravenous; conditions: read-out: Drug uptake; in short: as §2
[10] = Drug level in rat brain at 10 mg/kg, iv after 4 hrs by LC/MS/MS analysis; format: ADME, organism-based; design: dose 10 mg/kg, route intravenous; conditions: read-out: Drug uptake; in short: as §2
[11] = Drug level in rat plasma at 10 mg/kg, iv after 0.17 hrs by LC/MS/MS analysis; format: ADME, organism-based; design: dose 10 mg/kg, route intravenous; in short: as §2
[12] = Drug level in rat plasma at 10 mg/kg, iv after 0.75 hrs by LC/MS/MS analysis; format: ADME, organism-based; design: dose 10 mg/kg, route intravenous; in short: as §2
[13] = Drug level in rat plasma at 10 mg/kg, iv after 4 hrs by LC/MS/MS analysis; format: ADME, organism-based; design: dose 10 mg/kg, route intravenous; in short: as §2
[14] = Ratio of drug level in brain to plasma in rat at 10 mg/kg, iv after 0.17 hrs by LC/MS/MS analysis; format: ADME, organism-based; design: dose 10 mg/kg, route intravenous; in short: as §2
[15] = Ratio of drug level in brain to plasma in rat at 10 mg/kg, iv after 0.75 hrs by LC/MS/MS analysis; format: ADME, organism-based; design: dose 10 mg/kg, route intravenous; in short: as §2
[16] = Ratio of drug level in brain to plasma in rat at 10 mg/kg, iv after 4 hrs by LC/MS/MS analysis; format: ADME, organism-based; design: dose 10 mg/kg, route intravenous; in short: as §2

T1 sequence (P09874 whole entry): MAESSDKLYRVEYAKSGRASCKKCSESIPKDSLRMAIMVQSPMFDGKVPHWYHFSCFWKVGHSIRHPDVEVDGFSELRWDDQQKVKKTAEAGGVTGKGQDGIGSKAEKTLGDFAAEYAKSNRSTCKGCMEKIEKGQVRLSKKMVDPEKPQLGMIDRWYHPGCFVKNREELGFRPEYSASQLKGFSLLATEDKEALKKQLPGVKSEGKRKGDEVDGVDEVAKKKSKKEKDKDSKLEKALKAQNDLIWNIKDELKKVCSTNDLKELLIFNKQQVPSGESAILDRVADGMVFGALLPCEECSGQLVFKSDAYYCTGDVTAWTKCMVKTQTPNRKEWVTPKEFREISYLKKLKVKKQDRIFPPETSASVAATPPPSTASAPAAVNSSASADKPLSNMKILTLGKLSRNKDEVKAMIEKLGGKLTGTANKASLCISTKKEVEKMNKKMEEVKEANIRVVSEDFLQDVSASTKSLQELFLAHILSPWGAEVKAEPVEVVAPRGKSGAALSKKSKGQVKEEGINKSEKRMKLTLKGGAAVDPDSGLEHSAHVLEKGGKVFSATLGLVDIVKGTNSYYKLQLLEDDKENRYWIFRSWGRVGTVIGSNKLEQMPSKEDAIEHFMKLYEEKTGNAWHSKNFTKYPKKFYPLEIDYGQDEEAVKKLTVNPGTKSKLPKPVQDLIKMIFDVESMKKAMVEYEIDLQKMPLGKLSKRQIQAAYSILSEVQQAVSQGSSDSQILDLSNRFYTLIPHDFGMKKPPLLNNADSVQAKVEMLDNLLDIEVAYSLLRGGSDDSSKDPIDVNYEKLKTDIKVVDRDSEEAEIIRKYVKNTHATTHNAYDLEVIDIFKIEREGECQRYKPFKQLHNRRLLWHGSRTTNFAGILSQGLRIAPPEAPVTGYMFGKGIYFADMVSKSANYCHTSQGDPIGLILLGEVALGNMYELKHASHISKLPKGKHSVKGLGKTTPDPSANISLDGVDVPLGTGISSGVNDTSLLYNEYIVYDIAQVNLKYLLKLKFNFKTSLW

IC50 [1]	solubility [2]	ED50 [3]	Compound	further results
> 10000 nM	Soluble	9440 nM	CN(C)c1ccc(CCN2CCC(Oc3ccc4[nH]c(=O)c5c(c4c3)CCSC5)CC2)cc1	–
71 nM	Soluble	740 nM	CC(C)CCN1CCC(Oc2ccc3[nH]c(=O)c4c(c3c2)CCSC4)CC1	–
42 nM	Soluble	220 nM	CCCN1CCC(Oc2ccc3[nH]c(=O)c4c(c3c2)CCSC4)CC1	AUC(0-inf) [5]: 2910 ng·h/mL; clearance [6]: 56.7 mL/min/kg; half-life [7]: 207 min; concentration at 0.17 h [8]: 1700 ng/g; concentration at 0.75 h [9]: 391 ng/g; concentration at 4 h [10]: 13 ng/g; concentration at 0.17 h [11]: 2480 ng/mL; concentration at 0.75 h [12]: 610 ng/mL; concentration at 4 h [13]: 18 ng/mL; Kp at 0.17 h [14]: 0.69; Kp at 0.75 h [15]: 0.64; Kp at 4 h [16]: 0.72; half-life [4]: 52.6 min
38 nM	Soluble	360 nM	O=c1[nH]c2ccc(OC3CCN(CCc4ccccc4)CC3)cc2c2c1CSCC2	–
53 nM	Soluble	800 nM	O=c1[nH]c2ccc(OC3CCN(Cc4ccccc4)CC3)cc2c2c1CSCC2	–
40 nM	Soluble	1260 nM	COCCN1CCC(Oc2ccc3[nH]c(=O)c4c(c3c2)CCSC4)CC1	–

The remaining lines, values behind:

Compound	IC50 [1]	solubility [2]	ED50 [3]	further results
CCCCCN1CCC(Oc2ccc3[nH]c(=O)c4c(c3c2)CCSC4)CC1	45 nM	Soluble	580 nM	–
CCN1CCC(Oc2ccc3[nH]c(=O)c4c(c3c2)CCSC4)C1 (stereo not drawn)	13 nM	Soluble	350 nM	–
O=c1[nH]c2ccc(OC3CCCNC3)cc2c2c1CSCC2 (stereo not drawn)	28 nM	Soluble	890 nM	–
O=c1[nH]c2ccc(OC3CCN(c4ccccc4)CC3)cc2c2c1CSCC2	695 nM	–	1860 nM	–
CCCN1CCCC(Oc2ccc3[nH]c(=O)c4c(c3c2)CCSC4)C1 (stereo not drawn)	56 nM	Soluble	740 nM	–
CN1CCC(Oc2ccc3[nH]c(=O)c4c(c3c2)CCSC4)C1 (stereo not drawn)	80 nM	Soluble	730 nM	–
CCN1CCCC(Oc2ccc3[nH]c(=O)c4c(c3c2)CCSC4)C1 (stereo not drawn)	25 nM	Soluble	280 nM	–
O=C1CC2(CCCC2)CC(=O)N1CCCCN1CCN(c2ncccn2)CC1 [BUSPIRONE]	–	–	–	half-life [4]: 3.8 min
O=S(=O)(NCCCN1CCOCC1)c1ccc2c(c1)Cc1c-2nc(O)c2ccccc12	–	–	1000 nM	–
O=c1[nH]c2ccc(OC3CCN(CCN4CCCCC4)CC3)cc2c2c1CSCC2	173 nM	Soluble	> 30000 nM	–
O=c1[nH]c2ccc(OC3CCN(CCO)CC3)cc2c2c1CSCC2	29 nM	Soluble	1600 nM	–
O=c1[nH]c2ccc(O)cc2c2c1CSCC2	99 nM	–	–	–
CN1CCCC(Oc2ccc3[nH]c(=O)c4c(c3c2)CCSC4)C1 (stereo not drawn)	39 nM	Soluble	580 nM	–
